For assay [1], the system named is Rattus norvegicus. Nature of the assay: In vivo intrinsic pressor activity for its ability to maximally elevate arterial pressure in pithed rat. The class given is functional, Artery. Put shortly: (§1)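 Male Sprague-Dawley rats (250-300 g), anesthetized with sodium amytal (125 mg/kg ip), intubated, pithed; body temperature held at 37 °C; 30 min stabilization. Ganglionic nicotinic block with pentolinium tartrate (18.5 μmol/kg iv) 20 min before agonist. Drugs in 0.9% saline, iv, 0.1 mL/100 g. Mean arterial pressure recorded; two or three compounds per rat; five to eight rats per compound.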

Assay [2] relates to Rattus norvegicus. Nature of the assay: In vivo intravenous dose required to produce a half maximal pressor response in the pithed rat. It counts as functional. The gist of the method:
as §1

The test system of assay [3] is Muscarinic acetylcholine receptor M1 (Oryctolagus cuniculus).

Experimental findings from ChEMBL document CHEMBL1126216, “Amide, urea, and carbamate analogues of the muscarinic agent [4-[[N-(3-chlorophenyl)carbamoyl]oxy]-2-butynyl]trimethylammonium chloride” (1992) are described below.

For orientation: ED50 means the midpoint of the dose-response relation. Lower therefore signals an effect at a small dose.

Structures are written as SMILES.

Regarding `C[C@H](C#CC[N+](C)(C)C)OC(=O)Nc1ccc(Cl)cc1`, the IPA with Rattus norvegicus [1] is listed as 0.8. This compound also came in with an ED50 in the assay on Rattus norvegicus [2] of 0.039 µmol/kg. The compound also yielded a KA in assay [3] of 0.49 µM.
Taken in the same sequence, the figures for `CC(C#CC[N+](C)(C)C)N(C)C(=O)Nc1cccc(Cl)c1` (configuration not stated) were 1, 0.69 µmol/kg and 83.3 µM.
`C[C@H](C#CC[N+](C)(C)C)OC(=O)Nc1cccc(Cl)c1`: the IPA with Rattus norvegicus [1] came to 1. The 50% effect level in the assay with Rattus norvegicus [2] (ED50) was put at a dose of 0.18 µmol/kg. The compound further returned a KA in assay [3] of 0.78 µM.
Taken in the same sequence, the figures for `C[C@@H](C#CC[N+](C)(C)C)OC(=O)Nc1cccc(Cl)c1` were 0.7, 0.12 µmol/kg and 2.12 µM.
The compound `C[C@@H](C#CC[N+](C)(C)C)OC(=O)Nc1ccc(Cl)cc1` returned an IPA in the assay with Rattus norvegicus [1] of 0.66. Also, the 50% effect level in the assay with Rattus norvegicus [2] (ED50) was put at a dose of 0.008 µmol/kg. Moreover, the KA in assay [3] was found to be 0.18 µM.
Compound `C[N+](C)(C)CC#CCOC(=O)Nc1cccc(Cl)c1` returned an IPA in the assay on Rattus norvegicus [1] of 1. Also, in the assay on Rattus norvegicus [2], the 50% effect level (ED50) was put at a dose of 0.45 µmol/kg.
In turn, `CC(C#CC[N+](C)(C)C)N(C)C(=O)Cc1cccc(Cl)c1` (configuration not stated) returned an IPA in the assay with Rattus norvegicus [1] of 1. Moreover, the 50% effect level in the assay on Rattus norvegicus [2] (ED50) was put at a dose of 1.48 µmol/kg. Moreover, in assay [3], the KA was 416 µM.
The compound `CN(CC#CC[N+](C)(C)C)C(=O)Cc1cccc(Cl)c1` yielded an IPA in the assay on Rattus norvegicus [1] of 1. This compound also had an ED50 with Rattus norvegicus [2] of 0.92 µmol/kg. In assay [3], this compound came in with a KA of 20.2 µM.
For `CC(C#CC[N+](C)(C)C)OC(=O)Nc1ccc(Cl)cc1` (racemic), in the assay with Rattus norvegicus [1], the IPA is 0.75. For the same compound, in the assay on Rattus norvegicus [2], the ED50 was determined as 0.029 µmol/kg. Moreover, the KA in assay [3] is 0.48 µM.
As for `CN(CC#CC[N+](C)(C)C)C(=O)Nc1cccc(Cl)c1`, in the assay on Rattus norvegicus [1], the IPA is on record as 1. The 50% effective dose (ED50) in the assay with Rattus norvegicus [2] worked out at 0.55 µmol/kg. Also, the KA in assay [3] came out at 24.8 µM.
Compound `CC(C#CC[N+](C)(C)C)OC(=O)Nc1cccc(Cl)c1` (racemic) yielded an IPA with Rattus norvegicus [1] of 0.76. In the assay on Rattus norvegicus [2], this compound gave an ED50 of 0.09 µmol/kg. For the same compound, in assay [3], the KA amounted to 1.46 µM.
